tested on: not listed separately; test: Cytotoxicity against mouse RAW264.7 cells assessed as cell viability at 30 uM after 18 hrs by MTT assay; format: cell-based; conditions: read-out: Activity
In short: (§1)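 MTT viability assay. RAW264.7 cells seeded at 1.0 × 10^5 cells/well; after 6 h, nonadherent cells were washed off. Adherent cells were cultured with test compound for 18 h. MTT (5 mg/mL in PBS) was added for 2 h at 37 °C. Formazan was dissolved in isopropanol with 0.04 M HCl and OD read at 570 nm (reference 655 nm).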

SMILES | viability at 18 h, 30 µM [%]
CCC(C)C(=O)c1c(O)c(CC=C(C)C)c2oc(=O)cc([C@@H](O)CC)c2c1O (stereo not given in full) [KAYEASSAMIN F] | 31.5
CCCC(=O)c1c(O)c2c(c3c([C@@H](O)CC)cc(=O)oc13)OC(C)(C)C=C2 [DEACETYLMAMMEA E/BC CYCLO D] | 107
CC[C@H](OC(C)=O)c1cc(=O)oc2c(C(=O)CC(C)C)c(O)c(C/C=C(\C)CCC=C(C)C)c(O)c12 [MAMMEASIN B] | 13.6
CCC(C)C(=O)c1c(O)c(CC=C(C)C)c(O)c2c([C@H](CC)OC(C)=O)cc(=O)oc12 (stereo not given in full) | 11
CCC(C)C(=O)c1c(O)c(C/C=C(\C)CCC=C(C)C)c(O)c2c([C@@H](O)CC)cc(=O)oc12 (stereo not given in full) [SURANGIN C] | 42.9

tested on: RAW264.7; test: Antiinflammatory activity in mouse RAW264.7 cells assessed as inhibition of LPS-induced NO production at 10 uM relative to control; format: functional; conditions: not given
In short: (§2)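 RAW264.7 cells (DMEM, 10% FBS, 37 °C, 5% CO2) seeded at 2.5 × 10^5 cells/well. After 6 h, nonadherent cells were washed off. Adherent cells were exposed to test compound for 10 min, then to LPS (E. coli 055:B5, final 10 µg/mL) for 18 h. Supernatant nitrite was measured by Griess reaction. Inhibition % = (A−B)/(A−C)×100, with C as the no-LPS control. IC50 was read graphically; N = 4, mean ± SEM. CAPE was the reference.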

SMILES | inhibition at 10 µM [%]
Nc1n[nH]c2nnc(-c3c(-c4ccccc4)nn4ccccc34)cc12 | 7.2

tested on: RAW264.7; test: Antiinflammatory activity in mouse RAW264.7 cells assessed as inhibition of LPS-induced NO production at 3 uM incubated for 10 mins prior to LPS-challenge measured after 18 hrs by Griess method relative to control; conditions: not given

SMILES | inhibition at 3 µM [%]
CCC(C)C(=O)c1c(O)c(CC=C(C)C)c2oc(=O)cc([C@@H](O)CC)c2c1O (stereo not given in full) [KAYEASSAMIN F] | 41.3
CCCC(=O)c1c(O)c2c(c3c([C@@H](O)CC)cc(=O)oc13)OC(C)(C)C=C2 [DEACETYLMAMMEA E/BC CYCLO D] | 20.2
CC[C@H](OC(C)=O)c1cc(=O)oc2c(C(=O)CC(C)C)c(O)c(C/C=C(\C)CCC=C(C)C)c(O)c12 [MAMMEASIN B] | 31.1
CCC(C)C(=O)c1c(O)c(CC=C(C)C)c(O)c2c([C@H](CC)OC(C)=O)cc(=O)oc12 (stereo not given in full) | 24.2
CCC(C)C(=O)c1c(O)c(C/C=C(\C)CCC=C(C)C)c(O)c2c([C@@H](O)CC)cc(=O)oc12 (stereo not given in full) [SURANGIN C] | 40.8

tested on: not listed separately; test: Cytotoxicity against mouse RAW264.7 cells assessed as cell viability at 3 uM after 18 hrs by MTT assay; format: cell-based; conditions: read-out: Activity; in short: as §1

SMILES | viability at 18 h, 3 µM [%]
CC[C@H](OC(C)=O)c1cc(=O)oc2c(C(=O)CC(C)C)c(O)c(C/C=C(\C)CCC=C(C)C)c(O)c12 [MAMMEASIN B] | 60.3
CCC(C)C(=O)c1c(O)c(CC=C(C)C)c(O)c2c([C@H](CC)OC(C)=O)cc(=O)oc12 (stereo not given in full) | 55.3

tested on: RAW264.7; test: Antiinflammatory activity in mouse RAW264.7 cells assessed as inhibition of LPS-induced NO production at 30 uM incubated for 10 mins prior to LPS-challenge measured after 18 hrs by Griess method relative to control; format: functional; conditions: not given; in short: as §2

SMILES | inhibition at 30 µM [%]
CCCC(=O)c1c2c(c3oc(=O)cc(CCC)c3c1O)C=CC(C)(C)O2 | 13.8
CCC(C)C(=O)c1c2c(c3oc(=O)cc(-c4ccccc4)c3c1O)C=CC(C)(C)O2 (stereo not given) | 18.3
CCCc1cc(=O)oc2c3c(c(C(=O)C(C)CC)c(O)c12)OC(C)(C)C=C3 (stereo not given) | 13.3
CCCC(=O)c1c2c(c3oc(=O)cc(-c4ccccc4)c3c1O)C=CC(C)(C)O2 | 14.3
CCC(C)C(=O)c1c(O)c(CC=C(C)C)c2oc(=O)cc([C@@H](O)CC)c2c1O (stereo not given in full) [KAYEASSAMIN F] | 63.1
CCCC(=O)c1c(O)c2c(c3c([C@@H](O)CC)cc(=O)oc13)OC(C)(C)C=C2 [DEACETYLMAMMEA E/BC CYCLO D] | 62.3
CC[C@H](OC(C)=O)c1cc(=O)oc2c(C(=O)CC(C)C)c(O)c(C/C=C(\C)CCC=C(C)C)c(O)c12 [MAMMEASIN B] | 88.2
CCC(C)C(=O)c1c(O)c(CC=C(C)C)c(O)c2c([C@H](CC)OC(C)=O)cc(=O)oc12 (stereo not given in full) | 89.1
CCC(C)C(=O)c1c(O)c(C/C=C(\C)CCC=C(C)C)c(O)c2c([C@@H](O)CC)cc(=O)oc12 (stereo not given in full) [SURANGIN C] | 71.3

tested on: RAW264.7; test: Antiinflammatory activity in mouse RAW264.7 cells assessed as inhibition of LPS-induced NO production at 100 uM relative to control; format: functional; conditions: not given; in short: as §2

SMILES | inhibition at 100 µM [%]
COc1cccc(-c2cc(=O)c3ccccc3o2)c1N | -2.4

tested on: RAW264.7; test: Antiinflammatory activity in mouse RAW264.7 cells assessed as inhibition of LPS-induced NO production at 1 uM incubated for 10 mins prior to LPS-challenge measured after 18 hrs by Griess method relative to control; format: functional; conditions: not given; in short: as §2

SMILES | inhibition at 1 µM [%]
CCC(C)C(=O)c1c(O)c(CC=C(C)C)c2oc(=O)cc([C@@H](O)CC)c2c1O (stereo not given in full) [KAYEASSAMIN F] | 31.4
CCCC(=O)c1c(O)c2c(c3c([C@@H](O)CC)cc(=O)oc13)OC(C)(C)C=C2 [DEACETYLMAMMEA E/BC CYCLO D] | 15.1
CC[C@H](OC(C)=O)c1cc(=O)oc2c(C(=O)CC(C)C)c(O)c(C/C=C(\C)CCC=C(C)C)c(O)c12 [MAMMEASIN B] | 0.6
CCC(C)C(=O)c1c(O)c(CC=C(C)C)c(O)c2c([C@H](CC)OC(C)=O)cc(=O)oc12 (stereo not given in full) | -1.5
CCC(C)C(=O)c1c(O)c(C/C=C(\C)CCC=C(C)C)c(O)c2c([C@@H](O)CC)cc(=O)oc12 (stereo not given in full) [SURANGIN C] | 18.1

tested on: RAW264.7; test: Antiinflammatory activity in mouse RAW264.7 cells assessed as inhibition of LPS-induced NO production at 10 uM incubated for 10 mins prior to LPS-challenge measured after 18 hrs by Griess method relative to control; format: functional; conditions: not given; in short: as §2

SMILES | inhibition at 10 µM [%]
CCCC(=O)c1c2c(c3oc(=O)cc(CCC)c3c1O)C=CC(C)(C)O2 | 9.9
CCC(C)C(=O)c1c2c(c3oc(=O)cc(-c4ccccc4)c3c1O)C=CC(C)(C)O2 (stereo not given) | 12.9
CCCc1cc(=O)oc2c3c(c(C(=O)C(C)CC)c(O)c12)OC(C)(C)C=C3 (stereo not given) | 10.6
CCCC(=O)c1c2c(c3oc(=O)cc(-c4ccccc4)c3c1O)C=CC(C)(C)O2 | 9.4
CCC(C)C(=O)c1c(O)c(CC=C(C)C)c2oc(=O)cc([C@@H](O)CC)c2c1O (stereo not given in full) [KAYEASSAMIN F] | 60.7
CCCC(=O)c1c(O)c2c(c3c([C@@H](O)CC)cc(=O)oc13)OC(C)(C)C=C2 [DEACETYLMAMMEA E/BC CYCLO D] | 33.1
CC[C@H](OC(C)=O)c1cc(=O)oc2c(C(=O)CC(C)C)c(O)c(C/C=C(\C)CCC=C(C)C)c(O)c12 [MAMMEASIN B] | 64.7
CCC(C)C(=O)c1c(O)c(CC=C(C)C)c(O)c2c([C@H](CC)OC(C)=O)cc(=O)oc12 (stereo not given in full) | 50.5
CCC(C)C(=O)c1c(O)c(C/C=C(\C)CCC=C(C)C)c(O)c2c([C@@H](O)CC)cc(=O)oc12 (stereo not given in full) [SURANGIN C] | 56.7

tested on: not listed separately; test: Cytotoxicity against mouse RAW264.7 cells assessed as cell viability at 10 uM after 18 hrs by MTT assay; format: cell-based; conditions: read-out: Activity; in short: as §1

SMILES | viability at 18 h, 10 µM [%]
CCC(C)C(=O)c1c(O)c(CC=C(C)C)c2oc(=O)cc([C@@H](O)CC)c2c1O (stereo not given in full) [KAYEASSAMIN F] | 55.2
CC[C@H](OC(C)=O)c1cc(=O)oc2c(C(=O)CC(C)C)c(O)c(C/C=C(\C)CCC=C(C)C)c(O)c12 [MAMMEASIN B] | 20.2
CCC(C)C(=O)c1c(O)c(CC=C(C)C)c(O)c2c([C@H](CC)OC(C)=O)cc(=O)oc12 (stereo not given in full) | 29.9
CCC(C)C(=O)c1c(O)c(C/C=C(\C)CCC=C(C)C)c(O)c2c([C@@H](O)CC)cc(=O)oc12 (stereo not given in full) [SURANGIN C] | 61.7

tested on: RAW264.7; test: Antiinflammatory activity in mouse RAW264.7 cells assessed as inhibition of LPS-induced NO production incubated for 10 mins prior to LPS-challenge measured after 18 hrs by Griess method; format: functional, cell-based; conditions: not given; in short: as §2

SMILES | IC50 [µM]
CC[C@H](OC(C)=O)c1cc(=O)oc2c(C(=O)CC(C)C)c(O)c(C/C=C(\C)CCC=C(C)C)c(O)c12 [MAMMEASIN B] | 6.4
CCC(C)C(=O)c1c(O)c(CC=C(C)C)c(O)c2c([C@H](CC)OC(C)=O)cc(=O)oc12 (stereo not given in full) | 7.9
CCC(C)C(=O)c1c(O)c(C/C=C(\C)CCC=C(C)C)c(O)c2c([C@@H](O)CC)cc(=O)oc12 (stereo not given in full) [SURANGIN C] | 6.8

More lines, now with the values ahead:

IC50 [µM] | SMILES
> 30 | CCCC(=O)c1c2c(c3oc(=O)cc(CCC)c3c1O)C=CC(C)(C)O2
> 30 | CCC(C)C(=O)c1c2c(c3oc(=O)cc(-c4ccccc4)c3c1O)C=CC(C)(C)O2 (stereo not given)
> 30 | CCCc1cc(=O)oc2c3c(c(C(=O)C(C)CC)c(O)c12)OC(C)(C)C=C3 (stereo not given)
> 30 | CCCC(=O)c1c2c(c3oc(=O)cc(-c4ccccc4)c3c1O)C=CC(C)(C)O2
6 | CCC(C)C(=O)c1c(O)c(CC=C(C)C)c2oc(=O)cc([C@@H](O)CC)c2c1O (stereo not given in full) [KAYEASSAMIN F]
19.7 | CCCC(=O)c1c(O)c2c(c3c([C@@H](O)CC)cc(=O)oc13)OC(C)(C)C=C2 [DEACETYLMAMMEA E/BC CYCLO D]
